Sampled rows, rich in hits. Any-hit rate of the full collection: about 2.2%.
IMP-1 inh = inhibitors of Pseudomonas aeruginosa IMP-1 metallo-beta-lactamase; purified IMP-1, nitrocefin hydrolysis, epi-absorbance fluorescence; inhibition, % at 5.6 µM; hit rate 0.45% among 290,000;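 active = inhibition above the mean plus 3 SD of all compounds in the same screening run, cut at about 4.5% in these data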;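 also: 0% = IMP-1 with DMSO and 100% = DMSO wells lacking enzyme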
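Assay system: purified recombinant IMP-1 beta-lactamase. Input: IMP-1 0.2 nM before substrate addition. Buffer or medium: Zinc- and detergent-supplemented HEPES buffer, pH 7.1. Schedule: 25 °C, 15 min preincubation, 25 min reaction. Signal: Epi-absorbance fluorescence, 480 nm excitation, 530 nm emission. Evaluation: percent inhibition from optical density relative to buffer-blank wells.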
PABP1 MLLE inh = blocks PAM2 peptide binding to the PABP1 MLLE domain; P11940; GST-MLLE / FITC-PAM2 fluorescence polarization; inhibition, % at 20 µM; hit rate 0.36% among 360,000; AID 588489; in the data active = inhibition above about 35%, passing the limit was not always enough;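 also: plate controls were DMSO wells with GST-MLLE for no effect and wells lacking GST-MLLE protein for full effect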
Target sequence (P11940 whole entry, looked up, the tested form may be a part): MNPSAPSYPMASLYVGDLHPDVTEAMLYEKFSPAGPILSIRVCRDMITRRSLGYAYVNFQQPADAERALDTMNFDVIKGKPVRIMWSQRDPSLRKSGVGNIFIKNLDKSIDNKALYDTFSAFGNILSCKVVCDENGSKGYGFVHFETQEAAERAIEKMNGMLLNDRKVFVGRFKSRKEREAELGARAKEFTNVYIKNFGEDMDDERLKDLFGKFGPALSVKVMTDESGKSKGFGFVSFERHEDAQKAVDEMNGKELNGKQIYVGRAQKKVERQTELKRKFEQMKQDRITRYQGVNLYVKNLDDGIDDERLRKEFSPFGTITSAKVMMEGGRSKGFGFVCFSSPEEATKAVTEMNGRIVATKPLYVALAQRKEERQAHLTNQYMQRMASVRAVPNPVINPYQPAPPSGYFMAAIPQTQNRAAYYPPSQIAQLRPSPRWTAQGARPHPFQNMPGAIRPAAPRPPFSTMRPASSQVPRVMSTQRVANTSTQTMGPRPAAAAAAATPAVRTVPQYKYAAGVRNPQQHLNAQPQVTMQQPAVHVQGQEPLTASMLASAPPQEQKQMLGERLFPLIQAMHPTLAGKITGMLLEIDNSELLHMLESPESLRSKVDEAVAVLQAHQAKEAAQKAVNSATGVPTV
VIM-2 inh = inhibitors of Pseudomonas aeruginosa VIM-2 metallo-beta-lactamase; AID 1527; hit rate 0.89% among 290,000; purified VIM-2, nitrocefin hydrolysis, epi-absorbance fluorescence; inhibition, % at 5.6 µM;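 active = inhibition above the mean of all tested compounds plus 3 SD, cutoff set per screening run, cut at about 7.5% in these data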;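 also: red hydrolysis product quenches plate fluorescence so inhibitors raise well fluorescence; 0% = enzyme with DMSO and 100% = DMSO without enzyme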
PABP FP inh = blocks human PABP binding to poly(A) RNA; calls only at 35 µM; fluorescence polarization; hit rate 1% among 290,000;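 also: calls also rest on retests at 20 µM and on dose response follow-up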
eIF4H FP inh = inhibitors of RNA binding by human eIF4H. Q15056. eIF4H fluorescence polarization binding assay. inhibition, % at 35 µM. hit rate 0.94% among 290,000;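 also: calls also rest on retests at 20 µM and on dose response follow-up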
Active calls of the source: *; i = inactive; ? = inconclusive; nt = not tested or not shown; + = active, no number. Unless noted, no rule for the calls is given here.

SMILES	IMP-1 inh	PABP1 MLLE inh	VIM-2 inh	PABP FP inh	eIF4H FP inh
Cc1ccc(C(=O)NCCN(C)C)cc1C	5.4*	12	-3	i	-14
CC1(C)OC(=O)N(Cc2ccco2)C1(C)O (stereo not drawn)	-3	23	-2	+	?
N=c1c(C(=O)NCc2ccco2)cc2c(=O)n3ccccc3nc2n1Cc1ccc(Cl)cc1	-2	-24	5	i	52
CCCc1cc(=O)oc2c3c(cc(OCC(=O)NCCN4CCOCC4)c12)OC(C)(C)CC3	-2	-10	-1	i	3
COc1ccc(C=Nc2cccc3c(=O)[nH][nH]c(=O)c23)c2ccccc12	27*	-17	-1	i	2
Cc1c(-c2ccccc2)oc2c(C(=O)OCC(=O)Nc3ccc(F)cc3)cccc2c1=O	-2	0	5	i	10
NS(=O)(=O)c1ccc(CCNC(=O)c2ccc3c(c2)OCCO3)cc1	-3	10	-1	i	7
CCCS(=O)(=O)N1CCCC(C(=O)NCCCOC(C)C)C1 (stereo not drawn)	-2	18	-2	i	3
O=C1NC(=S)SC1=Cc1ccccc1Cl	nt	10	nt	nt	nt
CC(N)C(=O)NC(CO)C(O)C(N)C=O (stereo not drawn)	nt	-13	nt	nt	nt
CSc1nc(NCCCO)c2c3c(sc2n1)CN(C)CC3	-1	-5	9.4*	i	20
O=C(/C=C/c1ccco1)Nc1cccc(C(=O)Nc2ccccc2C(=O)O)c1	-2	-20	0	+	89*
CCOc1cc([C@@H]2C[C@H]3CN(c4ccccc4)C(=O)[C@]34CCCN24)ccc1OC	-2	-30	-1	i	57*
C/C=C/C(=O)OCC(=O)Nc1ccc(SC(F)F)cc1	-1	29	0	+	+
Cc1cc(=O)n2c3ccccc3n(CC(O)CN3CCC(C)CC3)c2c1C#N (stereo not drawn)	1	1	4	i	-4
Cc1cc(-c2csc(N)n2)c(C)n1C	-4	22	-1	+	118*
COc1ccc(NC(=O)c2cc(S(=O)(=O)N3CCOCC3)cs2)cc1	-3	5	0	i	3
O=S(=O)(/N=C(/Sc1ccccc1)c1ccccc1)c1ccccc1	0	38*	-1	i	7
O=S1(=O)N=C(N(CCO)/N=C/c2ccc(Br)cc2)c2ccccc21	-6	-1	-3	i	-10
Cc1[nH]c2ccccc2c1Cc1nnc(SCC(N)=O)o1	9.6*	-31	0	i	-3
Cc1ccccc1NS(=O)(=O)c1ccc2[nH]cc(C(=O)N(C)Cc3ccco3)c(=O)c2c1	4.5*	0	1	i	24
O=c1[nH]c2ccc(NC(=S)Nc3ccccc3Cl)cc2[nH]1	2	38*	-2	i	-4
COc1ccc(N/C=C\C(=O)c2ccc(C)cc2)cc1OC	0	-10	2	i	0
CCCCc1nc2cc(C(=O)NC(C)c3cnn(C)c3)ccc2o1 (stereo not drawn)	25*	-9	-1	i	-4
Cc1nc(S/C(=C/c2ccc(-c3ccc(Cl)cc3)o2)C(=O)O)n[nH]1	-6	-20	-5	i	43
SMILES	IMP-1 inh	PABP1 MLLE inh	VIM-2 inh	PABP FP inh	eIF4H FP inh
Cc1c(C)c2cc(Cl)c(OCC(=O)NCCCN3CCCC3=O)cc2oc1=O	nt	-13	nt	nt	nt
COc1ccc(C(=O)CN(CCC(=O)O)S(=O)(=O)c2ccc([N+](=O)[O-])cc2)cc1	nt	19	nt	nt	nt
Cn1nc(-c2ccc(OCC(=O)NCC3CCCO3)cc2)c2ccccc2c1=O (stereo not drawn)	-3	-2	11*	i	-3
Oc1c(C=Nc2ccccc2)sc2ccccc12	-2	-100	1	?	?
COc1ccc(N2Cc3cccc(C(=O)O)c3C2=O)cc1	-2	-4	0	+	93*
O=C(N[C@@H](Cc1ccccc1)C(=O)OCc1ccccc1)c1nc[nH]c1C(=O)N1CCNCC1	nt	4	nt	nt	nt
CCN(CC)c1cc(C)c(C#N)c2nc3ccccc3n12	-4	-8	-3	i	1
CC1=NNC(=O)C1Oc1ccccc1 (stereo not drawn)	-1	3	1	i	22
CSc1ccc(C2C(C#N)=C(N)Oc3c2ccc(=O)c2c(C)oc(C)c32)cc1 (stereo not drawn)	-2	-87	-3	+	52*
Oc1ccc(CNc2ccccc2)c2cccnc12	-1	41*	-2	i	20
c1ccc(-c2nn3cnnc3c3ccccc23)cc1	-2	10	11*	i	8
